Test results from ChEMBL document CHEMBL3271984, “Antifungal activity of 4-substituted crotonic acid esters” (1976).
Values after ≈ are worked out from the molar mass of the structure shown. Active and inactive are the calls of the source. The calls are words filed in the database; no cut-off is given here.

Assays:
Candida albicans [1] = experiment: Antifungal activity against Candida albicans ATCC 10231 assessed as growth inhibition at pH 5.6 incubated for 20 hrs in absence of 10% beef serum; assay type: functional; details: for MIC: ATCC 10231, 20 h, read-out: MIC100
Method in brief: (§1)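 Agar dilution in Sabouraud dextrose agar at pH 5.6 or 7.0, with or without 10% beef serum. C. albicans and M. mucedo were incubated 20 h at 37°; A. niger and T. mentagrophytes 5 days at 28°. The value is the minimal µg/ml giving 100% inhibition. Steps were 1 µg/ml up to 10, 2 up to 20, then 10 up to 100 µg/ml maximum.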

Candida albicans [2] = experiment: Antifungal activity against Candida albicans ATCC 10231 assessed as growth inhibition at pH 7 incubated for 20 hrs in absence of 10% beef serum; assay type: functional; details: for MIC: ATCC 10231, 20 h, read-out: MIC100; method in brief: as §1
Aspergillus niger [3] = experiment: Antifungal activity against Aspergillus niger ATCC 1004 assessed as growth inhibition at pH 7 incubated for 5 days in absence of 10% beef serum; assay type: functional; details: for MIC: ATCC 1004, 120 h, read-out: MIC100; method in brief: as §1
Aspergillus niger [4] = experiment: Antifungal activity against Aspergillus niger ATCC 1004 assessed as growth inhibition at pH 7 incubated for 5 days in presence of 10% beef serum; assay type: functional; details: for MIC: ATCC 1004, 120 h, read-out: MIC100; method in brief: as §1
Aspergillus niger [5] = experiment: Antifungal activity against Aspergillus niger ATCC 1004 assessed as growth inhibition at pH 5.6 incubated for 5 days in presence of 10% beef serum; assay type: functional; details: for MIC: ATCC 1004, 120 h, read-out: MIC100; method in brief: as §1
Mucor mucedo [6] = experiment: Antifungal activity against Mucor mucedo ATCC 7941 assessed as growth inhibition at pH 5.6 incubated for 20 hrs in absence of 10% beef serum; assay type: functional; details: ATCC 7941, 20 h, read-out: MIC100; method in brief: as §1
[7] = tested on: Trichophyton mentagrophytes; experiment: Antifungal activity against Trichophyton mentagrophytes ATCC 9129 assessed as growth inhibition at pH 5.6 incubated for 5 days in absence of 10% beef serum; assay type: functional; details: ATCC 9129, 120 h, read-out: MIC100; method in brief: as §1
Candida albicans [8] = experiment: Antifungal activity against Candida albicans ATCC 10231 assessed as growth inhibition at pH 7 incubated for 20 hrs in presence of 10% beef serum; assay type: functional; details: for MIC: ATCC 10231, 20 h, read-out: MIC100; method in brief: as §1
[9] = tested on: Trichophyton mentagrophytes; experiment: Antifungal activity against Trichophyton mentagrophytes ATCC 9129 assessed as growth inhibition at pH 7 incubated for 5 days in absence of 10% beef serum; assay type: functional; details: ATCC 9129, 120 h, read-out: MIC100; method in brief: as §1
[10] = tested on: Trichophyton mentagrophytes; experiment: Antifungal activity against Trichophyton mentagrophytes ATCC 9129 assessed as growth inhibition at pH 7 incubated for 5 days in presence of 10% beef serum; assay type: functional; details: ATCC 9129, 120 h, read-out: MIC100; method in brief: as §1
Mucor mucedo [11] = experiment: Antifungal activity against Mucor mucedo ATCC 7941 assessed as growth inhibition at pH 5.6 incubated for 20 hrs in presence of 10% beef serum; assay type: functional; details: ATCC 7941, 20 h, read-out: MIC100; method in brief: as §1
Mucor mucedo [12] = experiment: Antifungal activity against Mucor mucedo ATCC 7941 assessed as growth inhibition at pH 7 incubated for 20 hrs in absence of 10% beef serum; assay type: functional; details: ATCC 7941, 20 h, read-out: MIC100; method in brief: as §1
Candida albicans [13] = experiment: Antifungal activity against Candida albicans ATCC 10231 assessed as growth inhibition at pH 5.6 incubated for 20 hrs in presence of 10% beef serum; assay type: functional; details: for MIC: ATCC 10231, 20 h, read-out: MIC100; method in brief: as §1
Aspergillus niger [14] = experiment: Antifungal activity against Aspergillus niger ATCC 1004 assessed as growth inhibition at pH 5.6 incubated for 5 days in absence of 10% beef serum; assay type: functional; details: for MIC: ATCC 1004, 120 h, read-out: MIC100; method in brief: as §1
[15] = tested on: Trichophyton mentagrophytes; experiment: Antifungal activity against Trichophyton mentagrophytes ATCC 9129 assessed as growth inhibition at pH 5.6 incubated for 5 days in presence of 10% beef serum; assay type: functional; details: ATCC 9129, 120 h, read-out: MIC100; method in brief: as §1
Mucor mucedo [16] = experiment: Antifungal activity against Mucor mucedo ATCC 7941 assessed as growth inhibition at pH 7 incubated for 20 hrs in presence of 10% beef serum; assay type: functional; details: ATCC 7941, 20 h, read-out: MIC100; method in brief: as §1
Mucor mucedo [17] = experiment: Antifungal activity against Mucor mucedo ATCC 7941 incubated for 20 hrs; assay type: functional, organism-based
[18] = tested on: Trichophyton mentagrophytes; experiment: Antifungal activity against Trichophyton mentagrophytes ATCC 9129 incubated for 5 days; assay type: functional, organism-based
Candida albicans [19] = experiment: Antifungal activity against Candida albicans ATCC 10231 incubated for 20 hrs; assay type: functional, organism-based
Aspergillus niger [20] = experiment: Antifungal activity against Aspergillus niger ATCC 1004 incubated for 5 days; assay type: functional, organism-based

| Compound | MIC (Candida albicans [1]) [µg/mL] | MIC (Candida albicans [2]) [µg/mL] | MIC100 (Aspergillus niger [3]) | MIC100 (Aspergillus niger [4]) | MIC100 (Aspergillus niger [5]) | MIC (Mucor mucedo [6]) [µg/mL] | MIC [7] [µg/mL] | MIC (Candida albicans [8]) [µg/mL] | MIC [9] [µg/mL] | MIC [10] [µg/mL] | MIC (Mucor mucedo [11]) [µg/mL] | MIC (Mucor mucedo [12]) [µg/mL] | MIC (Candida albicans [13]) [µg/mL] | MIC100 (Aspergillus niger [14]) | MIC [15] [µg/mL] | MIC (Mucor mucedo [16]) [µg/mL] | MIC (Aspergillus niger [3]) [µg/mL] | MIC (Aspergillus niger [4]) [µg/mL] | MIC (Aspergillus niger [5]) [µg/mL] | MIC (Aspergillus niger [14]) [µg/mL] | other results |
| --- | --- | --- | --- | --- | --- | --- | --- | --- | --- | --- | --- | --- | --- | --- | --- | --- | --- | --- | --- | --- | --- |
| CCCCCCOC(=O)/C=C/CI | 16 (≈ 54 µM) | 30 (≈ 101 µM) | inactive | inactive | inactive | 14 (≈ 47.3 µM) | < 1 | 90 | 3 (≈ 10.1 µM) | 20 | 40 | 14 (≈ 47.3 µM) | 80 | inactive | 8 | 50 |  |  |  |  |  |
| COC(=O)/C=C/CCl |  |  | inactive | inactive | inactive | 60 (≈ 446 µM) | 4 (≈ 29.7 µM) |  | 60 (≈ 446 µM) | 60 | 80 | 80 (≈ 595 µM) |  | inactive | 40 | 90 |  |  |  |  | MIC100 (Candida albicans [1]): inactive; MIC100 (Candida albicans [2]): inactive; MIC100 (Candida albicans [8]): inactive; MIC100 (Candida albicans [13]): inactive |
| C=CC(=O)OC |  |  |  |  |  |  |  |  |  |  |  |  |  |  |  |  |  |  |  |  | Activity (Mucor mucedo [17]): inactive; Activity [18]: inactive; Activity (Candida albicans [19]): inactive; Activity (Aspergillus niger [20]): inactive |
| CCOC(=O)/C=C/CI | 8 (≈ 33.3 µM) | 10 (≈ 41.7 µM) |  |  |  | < 1 | < 1 | 18 | 2 (≈ 8.33 µM) | 4 | 4 | 3 (≈ 12.5 µM) | 18 |  | 2 | 5 | 40 (≈ 167 µM) | 40 | 50 | 40 (≈ 167 µM) |  |
| CCCCOC(=O)/C=C/CBr | 16 (≈ 72.4 µM) | 30 (≈ 136 µM) |  |  |  | 4 (≈ 18.1 µM) | < 1 | 40 | 3 (≈ 13.6 µM) | 8 | 4 | 4 (≈ 18.1 µM) | 30 |  | 4 | 7 | 50 (≈ 226 µM) | 80 | 100 | 60 (≈ 271 µM) |  |
| CCCCCOC(=O)/C=C/CI | 5 (≈ 17.7 µM) | 12 (≈ 42.5 µM) |  | inactive | inactive | 4 (≈ 14.2 µM) | < 1 | 50 | 2 (≈ 7.09 µM) | 10 | 9 | 3 (≈ 10.6 µM) | 40 |  | 4 | 12 | 30 (≈ 106 µM) |  |  | 40 (≈ 142 µM) |  |
